A word on the IC50: it is the concentration needed to halve the response being measured. Higher therefore signals weaker potency.

pIC50: −log10 of the molar value.

The record followed here is PMC3417756 (Bioorganic & medicinal chemistry, 2012).

Series [1] can be described thus: MTT cytotoxicity assay in murine macrophage cells. In kind it is cell-based. To be noted: mouse, RAW 264.7 murine macrophage cells.
The test system of series [2] is NF-κB. Briefly: LPS-induced NF-κB luciferase reporter assay in RAW264.7 cells. The class given is cell-based. To be noted: Mus musculus, RAW264.7, read-out: inhibition of NF-κB. The essentials: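 RAW264.7 cells stably transfected with an NF-κB luciferase reporter were seeded at 5 × 10^4 cells per well in 96-well plates. After 24 h recovery, cells were exposed to test compound plus LPS (100 ng/mL) for 18 h. Lysates were mixed with luciferase assay reagent and luminescence was read. IC50 is given as mean ± SE, n = 3.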

Series [3] has as its system RAW 264.7 cells. Briefly: MTT cytotoxicity assay in murine macrophage cells. In kind it is cell-based. In general terms: Formazan colour is commonly taken as a measure of viable cells.
For series [4], the system named is phosphorylation of IκBα. Description: Western blot analysis of phosphorylation of IκBα in RAW264.7 cells. The conditions noted are these: increasing concentrations, in the presence of LPS, 4 hr. The class given is cell-based, mouse. Summed up: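 Cells were grown to near confluency and dosed with LPS plus compound at 37 °C. Lysates were made in SDS/2-mercaptoethanol loading buffer, sonicated 15 s and heated at 99.9 °C for 5 min. Proteins were run on 4–15% polyacrylamide SDS gels and transferred to membrane, which was blocked with 5% milk for 1 h. Probes were anti-phospho-IκB and anti-IκB (1:1000) with HRP secondary (1:3000, 1 h, room temperature), detected by chemiluminescence on X-ray film; β-actin served as control.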
In general terms: A western blot detects proteins with antibodies after separation by electrophoresis.

In series [5] the test system is nitric oxide (NO) production. Briefly: Griess assay of LPS stimulated nitric oxide production in RAW264.7 cells. The class given is cell-based, murine. The conditions noted are these: concentrations up to 10 μM. The essentials:
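RAW264.7 cells were plated in RPMI1640 and held 24 h at 37 °C. Medium was replaced, then compound and E. coli 055:B5 LPS were added. Culture supernatant was reacted with Griess reagent (0.5% sulfanilamide, 0.05% N-1-naphthylethylenediamine dihydrochloride, 2.5% H3PO4) for 30 min at room temperature in the dark. Absorbance was read at 530 nm and converted to nitrite using a sodium nitrite standard curve.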
A general note: Nitrite, measured by Griess reagent, commonly stands in for NO production.

Series [6] deals with iNOS. Description: qPCR of LPS-induced iNOS expression in RAW264.7 cells. In kind it is cell-based, mouse. The conditions noted are these: concentrations up to 10 μM; data not shown. Summed up: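 RAW264.7 cells were co-treated with LPS (100 ng/mL) and compound at 0.01–10 μM. Total RNA (0.5 μg) was DNase I-treated and reverse transcribed, and cDNAs were pooled per condition. SYBR Green real-time PCR array was normalised to GAPDH. Data come from three independent experiments and were compared by one-way ANOVA (p<0.05).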

For series [7], the system named is HCT-116 cells. Description: Human colon tumor HCT-116 cytotoxicity assay. In kind it is cell-based. To be noted: HCT-116, read-out: IC50 HCT-116.

In series [1], `CC1=C(O)C(=O)C=C2C1=CC=C1[C@@]2(C)CC[C@@]2(C)[C@@H]3C[C@](C)(C(=O)O)CC[C@]3(C)CC[C@]12C` [compound 5, celastrol, reference compound] yielded an IC50 at 18 h greater than 50 µM.
On to `CCCCCCCCCCCCCC(=O)O[C@H]1CC[C@H](NC(=O)[C@H](OC)[C@H](O)[C@@H](O)[C@H](O)/C=C/C(C)C)C(=O)NC1` [compound 6, bengamide A], for which, in series [2], the pIC50 was 7.10. This compound also showed a concentration for half-maximal inhibition (IC50) at 18 h in series [1] greater than 50 µM. Further, the “cytotoxicity to RAW 264.7 macrophage immune cells (in words)” value in series [3] is “without cytotoxicity”. The IκBα phosphorylation entry in series [4] was “clear decrease in the levels of observed IκBα phosphorylation”. Moreover, the “inhibition of LPS stimulated NO production” value in series [5] is “Neither 6 nor 7 showed NO inhibition activity”. In addition, the “effect on iNOS expression” value in series [6] is given as “Neither 6 nor 7 showed NO inhibition activity or an effect on iNOS expression”.
Consider `CCCCCCCCCCCCCC(=O)O[C@H]1CC[C@H](NC(=O)[C@H](OC)[C@H](O)[C@@H](O)[C@H](O)/C=C/C(C)C)C(=O)N(C)C1` [compound 7, bengamide B], for which the pIC50 in series [2] is 7.05. The compound further showed a half-maximal inhibitory concentration (IC50) at 18 h in series [1] greater than 50 µM. Moreover, the “cytotoxicity to RAW 264.7 macrophage immune cells (in words)” value in series [3] is reported as “without cytotoxicity”. In series [4], the IκBα phosphorylation result is on record as “clear decrease in the levels of observed IκBα phosphorylation”. Also, the “inhibition of LPS stimulated NO production” value in series [5] is on record as “Neither 6 nor 7 showed NO inhibition activity”. Moreover, in series [6], the “effect on iNOS expression” value was “Neither 6 nor 7 showed NO inhibition activity or an effect on iNOS expression”.
The compound `CO[C@@H](C(=O)N[C@H]1CCCCNC1=O)[C@H](O)[C@@H](O)[C@H](O)/C=C/C(C)C` [compound 8, bengamide E] registered an IC50 at 18 h in series [1] greater than 50 µM. Besides, the IκBα phosphorylation result in series [4] is “clear decrease in the levels of observed IκBα phosphorylation”.
Compound `CO[C@@H](C(=O)N[C@H]1CC[C@@H](OC(=O)C2CCCCC2)CN(C)C1=O)[C@H](O)[C@@H](O)[C@H](O)/C=C/C(C)(C)C` [compound 12, LAF 389, reference compound] gave a 50% inhibitory concentration (IC50) at 18 h in series [1] greater than 50 µM.
Still for that read-out and setting: with `CCC(C)/C=C/[C@@H](O)[C@H](O)[C@@H](O)[C@@H](OC)C(=O)N[C@H]1CCCCNC1=O` (stereo partly shown) [compound 13, bengamide E’] the figure was greater than 50 µM.
Regarding `CCC(C)/C=C/[C@@H](O)[C@H](O)[C@@H](O)[C@@H](OC)C(=O)N[C@H]1CCCCN(C)C1=O` (stereo partly shown) [compound 14, bengamide F’], in series [1], the half-maximal inhibitory concentration (IC50) at 18 h is greater than 50 µM. The pIC50 in series [7] was 5.29.
